Screens from PubChem.
The list is not random: actives were taken first. Their share in the collection is about 1.1%.
Diaphorase act: compounds boosting diaphorase resazurin reduction – biochemical, uHTS, resorufin fluorescence, counter-screen for diaphorase-coupled primary assays, primary screen; hit rate 0.005% among 190,000; activation factor at 20 µM; Diaphorase/resazurin coupled assay, 16 min; stronger effect = higher value; 1 = vehicle wells, 0 = NADH-free wells;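 active = diaphorase activity raised at least twofold by the compound at 20 µM; inactive = activation factor below 2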
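Test system: Clostridium kluyveri diaphorase, purified enzyme. Buffer or medium: 50 mM HEPES pH 7.4 buffer plus MgCl2 and Tween 20. Also added: 0.114 mM NADH and 0.1 mM resazurin, final amounts. Dosing: compound 20 µM once, DMSO 1%. Schedule: 16 min enzyme reaction, ambient temperature. Detection: fluorescence of resorufin, 544 nm excitation, 590 nm emission.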
G6PDH counter: L. mesenteroides G6PDH inhibitors, counter-screen for G6PDH-coupled screening assays, biochemical, Leuconostoc mesenteroides enzyme. inhibition, % at 5 µM. hit rate 0.12% among 200,000. AID 1020, 2008. Purified L. mesenteroides G6PDH, diaphorase/resazurin coupled fluorescence, 45 min; in the data active = inhibition above about 50%
PMI act: activators of human PMI, primary screen, biochemical, fluorescence intensity, near-Km mannose 6-phosphate; purified human PMI, coupled resazurin fluorescence, 20 min; stronger effect = higher value; 1 = vehicle control, 0 substrate-free wells; Mannose-6-phosphate isomerase (Homo sapiens), P34949; activation factor at 20 µM; AID 1214, 2008; hit rate 0.005% among 190,000;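 active = activation factor of 2 or more at 20 µM, relative to plate controls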
Target sequence (P34949 whole entry, looked up): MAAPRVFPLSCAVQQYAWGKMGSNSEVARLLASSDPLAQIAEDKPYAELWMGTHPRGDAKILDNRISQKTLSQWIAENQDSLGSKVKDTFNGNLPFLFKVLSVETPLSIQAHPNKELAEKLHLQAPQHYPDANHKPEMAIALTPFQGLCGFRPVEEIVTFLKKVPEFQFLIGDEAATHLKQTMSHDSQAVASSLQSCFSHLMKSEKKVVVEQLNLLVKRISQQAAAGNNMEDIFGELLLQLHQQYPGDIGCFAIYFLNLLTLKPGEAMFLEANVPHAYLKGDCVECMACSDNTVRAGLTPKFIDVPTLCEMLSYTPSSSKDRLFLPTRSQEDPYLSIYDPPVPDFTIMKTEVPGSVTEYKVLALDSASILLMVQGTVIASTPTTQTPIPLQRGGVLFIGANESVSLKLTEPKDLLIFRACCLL
PMI act hi M6P: human PMI activators, high substrate, primary screen, biochemical, fluorescence intensity, near-saturating mannose 6-phosphate | Mannose-6-phosphate isomerase (Homo sapiens), P34949 | coupled PMI enzyme assay, resazurin fluorescence, 20 min; stronger effect = higher value; 1 = untreated enzyme, 0 = substrate-free blank | activation factor at 20 µM | hit rate 0.34% among 190,000;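 active = activation factor of 2 or more at 20 µM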
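Test system: human phosphomannose isomerase with PGI, G6PDH, diaphorase coupling enzymes / Doses: 20 µM compound, 1% DMSO / Times: enzyme reaction with compound 20 min at room temperature / Measured by: Diaphorase-driven resazurin-to-resorufin fluorescence, excitation 544, emission 590 nm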
Diaphorase inh: diaphorase inhibitors and chemical oxidizers, primary screen, counter-screen for diaphorase-coupled primary assays, biochemical, uHTS, resorufin fluorescence; diaphorase resazurin-to-resorufin fluorescence, NADH, 16 min; bacterial (C. kluyveri) enzyme, not human; inhibition, % at 20 µM; hit rate 0.69% among 190,000; AID 1217, 2008;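 active = primary screen inhibition at 20 µM above a set limit, cut at about 50% in these data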;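 note: plate controls were DMSO with full reaction for no effect and wells lacking NADH for full effect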
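Assay system – diaphorase enzyme from Clostridium kluyveri · Amount – diaphorase 0.14 U/mL (working solution) · Times – reaction incubation of 16 min at room temperature · Controls – No-NADH positive control and DMSO neutral control · Signal – resorufin fluorescence 544/590 nm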
* marks the source's active call; other numbers are inactive results; . = no result given.

SMILES | Diaphorase act | G6PDH counter | PMI act | PMI act hi M6P | Diaphorase inh
Cc1cc2c(N)cccc2nn1 | 0.6 | 52* | 0.9 | 1.3 | 44
CC(C)/C(=N/Nc1ccccc1[N+](=O)[O-])c1ccccc1 | 0.5 | 8 | 0.8 | 0.5 | 50*
CCOC(=O)C1CCN(Cc2c(O)c3ccccc3oc2=O)CC1 | 1 | 7 | 0.9 | 0.8 | 2
Cc1cccc2cc(C(c3nnnn3CC3CCCO3)N3CCCc4ccccc43)c(=O)[nH]c12 (centres undefined) | 0.4 | 5 | 0.8 | 0.5 | 60*
CCOc1ccc2nc(N3C(=O)/C(=C/c4ccc(Cl)cc4)NC3=S)sc2c1 | 0.8 | -14 | 1 | 1.1 | 17
O=C(CSc1nnc(-c2ccco2)c(-c2ccco2)n1)c1ccccc1 | . | 29 | . | . | .
O=C(CCCN1C(=O)/C(=C\c2ccco2)SC1=S)Nc1ccc2ccccc2c1 | 0.8 | -19 | 1.1 | 1.1 | 23
O=C1CC(NNc2ccccc2)C(=O)N1c1ccc(N2CCCCC2)cc1 (centres undefined) | 1.1 | 4 | 1.8 | 2.7* | -12
COc1ccc2cc(/C=C3\SC(=S)NC3=O)c(N3CCOCC3)nc2c1 | 0.4 | 3 | 1 | 1.1 | 58*
COc1ccc(-c2nc3oc4cc(OC)ccc4c(=O)c3c(=O)n2Cc2ccco2)cc1 | 0.8 | -47 | 0.7 | 0.7 | 23
CC1(C)CC(NC(=O)c2ccccn2)CC(C)(C)N1O | 0.9 | 3 | 1.1 | 1.1 | 8
Oc1ccc2ccccc2c1C=Nc1ccc(Cl)cn1 | 0.4 | 58* | 0.4 | 0.2 | 62*
CCn1c2ccccc2c2nc3ccccc3nc21 | 0.7 | 0 | 1 | 0.9 | 32
Nc1[nH]nc2nc3ccccc3cc12 | 0.9 | 4 | 1.5 | 2.2* | 7
CC(Cc1ccccn1)NC(=O)CCc1nnc(C2CCCCC2)o1 (centres undefined) | 1 | 23 | 1 | 1.1 | 2
Brc1c(NC2=NCCN2)ccc2nccnc12 | 0.4 | 26 | 0.5 | 0.4 | 59*
O=c1[nH]c(Cc2ccccn2)nc2scc(-c3ccccc3Cl)c12 | 1 | 6 | 1.8 | 2.1* | 1
COc1cc(OC)c(-c2c3cc(O)c(=O)cc-3oc3cc(O)c(O)cc23)cc1OC | 0.2 | 14 | 0.3 | 0.3 | 81*
CCN(CC)S(=O)(=O)c1ccc(NN=C2CCN(C)CC2)c([N+](=O)[O-])c1 | 0.9 | 4 | 1 | 0.9 | 11
Cc1cc2nc3c(=O)[nH]c(=O)[nH]c3nc2c([N+](=O)[O-])c1N | 0.3 | 30 | 0.9 | 0.5 | 65*
CCOC(=O)C(NCc1ccccc1)(NC(=O)c1ccccc1)C(F)(F)F (centres undefined) | 0.9 | 4 | 0.9 | 1 | 10
COC(=O)C(CC(C)C)NC(=O)C(Cc1ccccc1)NC(=O)C1CCCN1C(=O)OC(C)(C)C (centres undefined) | 0.9 | 6 | 1 | 1 | 7
CCc1noc(C)c1C(=O)N1CCCC(CCC(=O)NCc2ccc(F)c(F)c2)C1 (centres undefined) | 0.6 | 14 | 1 | 1 | 41
NC(=O)C1CCN(C2=C(Cl)C(=O)c3ccccc3C2=O)CC1 | 0.9 | 60* | 1.2 | 1.1 | 5
CCSc1oc(-c2cccs2)nc1S(=O)(=O)c1ccccc1 | 1 | 6 | 1.7 | 2* | 4
SMILES | Diaphorase act | G6PDH counter | PMI act | PMI act hi M6P | Diaphorase inh
Cn1c(=S)ccc2ccccc21 | 0.9 | 7 | 1.8 | 2.3* | 9
CCN(CC)c1ccc2c(c1)CCCN2 | 0.4 | 35 | 0.9 | 1.1 | 59*
COc1ccc(-n2c(=O)/c(=C\c3cccs3)s/c2=C(/C#N)C(=O)N2CCN(C)CC2)cc1 | 1.1 | 3 | 1.1 | 1.1 | -5
O=C(NC1CCCCC1)C1CC(O)CN1C(=O)OCc1ccccc1 (centres undefined) | 1 | -7 | 1 | 1 | 1
Cc1cc(C)c2c(N)c(C(=O)N3CCCCCC3)sc2n1 | 0.9 | 0 | 1.8 | 2.3* | 6
Oc1c(C(c2ccccc2Cl)N2CCCC2)ccc2cccnc12 (centres undefined) | 0.4 | 8 | 0.7 | 0.9 | 55*
N#Cc1c(N)nc2c3c(sc(=N)c2c1N)NC(=O)CC3c1c(F)cccc1Cl (centres undefined) | 0.5 | -2 | 1 | 1 | 53*
Cc1cccc(C)c1NC(=O)C[N+](C)(C)CC(O)COc1cccc2ccccc12 (centres undefined) | 1 | 9 | 0.9 | 1 | -2
Nc1[nH]n2c(=O)cc(-c3ccccc3)nc2c1N=Nc1ccc(S(N)(=O)=O)cc1 | 0.1 | 12 | 0.9 | 1 | 90*
O=c1ccc2cc(O)c(O)cc2o1 | 0.4 | 45 | 0.4 | 0.5 | 61*
CCC(CC)C(=O)NCCc1cc2ccc(C)cc2[nH]c1=O | 0.9 | -10 | 0.8 | 0.9 | 13
COc1ccc(C(C(=O)Nc2ccc(C(C)C)cc2)N(Cc2ccco2)C(=O)CC2NC(=O)NC2=O)cc1 (centres undefined) | 1 | 7 | 1 | 1 | 4
C/C(N)=C(/C#N)C(=O)COC(=O)CCCNC(=O)c1ccc(Cl)cc1 | 1 | 1 | 1.1 | 1 | 0
CCc1cc2cc(C)cc(C)c2[nH]c1=S | 1 | 2 | 1.8 | 2.9* | -2
Cc1cccc2c(CC(=O)Nc3ccccc3)noc12 | 0.9 | -1 | 0.9 | 0.9 | 10
O=C(CCCCn1c(=O)c2ccccc2n(Cc2ccccc2F)c1=O)NC1CCN(Cc2ccccc2)CC1 | 0.8 | 7 | 0.9 | 1 | 16
